{
  "source": "paper PMC2947195",
  "about": "(Biochemical Journal, 2010)",
  "key": {"wt hRFC": {"target": "T1, wt hRFC (Homo sapiens, UniProt P41440)", "T1 sequence (P41440 1-591)": "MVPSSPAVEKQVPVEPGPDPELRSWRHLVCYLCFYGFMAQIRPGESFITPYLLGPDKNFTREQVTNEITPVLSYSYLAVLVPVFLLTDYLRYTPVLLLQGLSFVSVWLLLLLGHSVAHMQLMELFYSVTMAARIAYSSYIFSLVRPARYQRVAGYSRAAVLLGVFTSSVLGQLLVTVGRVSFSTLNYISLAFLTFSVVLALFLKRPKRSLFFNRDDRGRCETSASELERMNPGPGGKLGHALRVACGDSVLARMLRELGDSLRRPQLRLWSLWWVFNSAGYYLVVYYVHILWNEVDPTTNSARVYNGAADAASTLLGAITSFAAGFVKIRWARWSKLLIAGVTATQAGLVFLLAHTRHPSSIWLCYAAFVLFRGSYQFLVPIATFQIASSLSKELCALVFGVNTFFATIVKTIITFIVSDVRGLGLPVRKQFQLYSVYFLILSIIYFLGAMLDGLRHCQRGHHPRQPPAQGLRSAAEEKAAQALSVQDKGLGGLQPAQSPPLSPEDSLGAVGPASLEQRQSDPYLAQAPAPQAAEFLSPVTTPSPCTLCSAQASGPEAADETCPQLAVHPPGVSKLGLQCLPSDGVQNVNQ", "assay": "[3H]MTX transport kinetics", "assay_type": "cell-based", "in_short": "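Human hRFC-null K500E (K562 subline) cells were electroporated (155 V, 1000 μF) with wt or Ser313-mutant hRFC. Stable clones were selected in soft agar with G418 (1 mg/ml). [3H]MTX uptake was measured over 180 s in HBSS at 37 °C in a shaking water bath and expressed as pmol/mg protein (Lowry). Kt and Vmax came from Lineweaver–Burk plots, with Vmax normalized to densitometric Western blot hRFC levels. Three experiments, means±S.E.M.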"}, "cl-N6/C6 hRFC": {"target": "T2, cl-N6/C6 hRFC (Homo sapiens, UniProt P41440, C220S/C246S/C30S/C33S/C365S/C396S/C458S)", "T2 sequence (P41440 1-591 C30S/C33S/C220S)": "T1 sequence (P41440 1-591) with C30S, C33S, C220S", "T2 sequence (P41440 227-537 C246S/C365S/C396S/C458S limits assumed)": "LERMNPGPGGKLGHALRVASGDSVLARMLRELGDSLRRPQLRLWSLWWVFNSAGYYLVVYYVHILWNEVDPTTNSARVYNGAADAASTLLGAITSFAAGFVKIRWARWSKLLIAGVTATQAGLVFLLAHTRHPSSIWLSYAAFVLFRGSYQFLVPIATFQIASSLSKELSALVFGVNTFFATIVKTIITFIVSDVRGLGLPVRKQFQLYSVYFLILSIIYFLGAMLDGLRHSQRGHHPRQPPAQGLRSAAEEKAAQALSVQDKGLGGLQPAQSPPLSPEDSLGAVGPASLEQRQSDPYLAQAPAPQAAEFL", "assay": "[3H]MTX uptake in R5 HeLa cells co-transfected with cysteine-less half-molecules", "assay_type": "cell-based", "conditions": "0.5 μM [3H]MTX"}},
  "note": "Substitutions are numbered along the chain they refer to.",
  "data": [
    {"smiles": "CN(Cc1cnc2nc(N)nc(N)c2n1)c1ccc(C(=O)N[C@@H](CCC(=O)O)C(=O)O)cc1", "note": "[MTX, methotrexate]", "values": [
      {"measurement": "Vmax (normalized)/Kt", "setting": "wt hRFC", "value": 2.44},
      {"measurement": "Kt", "setting": "wt hRFC; K500E stable transfectant, mean±S.E.M., n=3", "value": "1.89 ± 0.43", "unit": "µM"},
      {"measurement": "Normalized Vmax", "setting": "wt hRFC; Vmax normalized to relative hRFC level on Western blots", "value": "4.62±0.37"},
      {"measurement": "MTX uptake relative to residual level in R5 cells", "setting": "cl-N6/C6 hRFC", "value": "~ 3 fold"},
      {"measurement": "decrease of MTX transport compared with wt-N6/C6", "setting": "cl-N6/C6 hRFC", "value": "~ 40%"}
    ]}
  ]
}
